The list is not random: actives were taken first. Their share in the collection is about 1.3%.
DAGLB inh – DAGLB lipase inhibitors, primary screen, biochemical, fluorescence, HTS | inhibition, % at 5.17 µM | 340,000 compounds, 0.059% hits | Diacylglycerol lipase-beta (Homo sapiens), Q8NCG7 | HEK293T DAGLB membrane lysate, EnzChek fluorogenic substrate; in the data active = inhibition above about 34%;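 note: 0% = enzyme with vehicle and 100% = wells lacking enzyme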
Target sequence (Q8NCG7 whole entry, looked up): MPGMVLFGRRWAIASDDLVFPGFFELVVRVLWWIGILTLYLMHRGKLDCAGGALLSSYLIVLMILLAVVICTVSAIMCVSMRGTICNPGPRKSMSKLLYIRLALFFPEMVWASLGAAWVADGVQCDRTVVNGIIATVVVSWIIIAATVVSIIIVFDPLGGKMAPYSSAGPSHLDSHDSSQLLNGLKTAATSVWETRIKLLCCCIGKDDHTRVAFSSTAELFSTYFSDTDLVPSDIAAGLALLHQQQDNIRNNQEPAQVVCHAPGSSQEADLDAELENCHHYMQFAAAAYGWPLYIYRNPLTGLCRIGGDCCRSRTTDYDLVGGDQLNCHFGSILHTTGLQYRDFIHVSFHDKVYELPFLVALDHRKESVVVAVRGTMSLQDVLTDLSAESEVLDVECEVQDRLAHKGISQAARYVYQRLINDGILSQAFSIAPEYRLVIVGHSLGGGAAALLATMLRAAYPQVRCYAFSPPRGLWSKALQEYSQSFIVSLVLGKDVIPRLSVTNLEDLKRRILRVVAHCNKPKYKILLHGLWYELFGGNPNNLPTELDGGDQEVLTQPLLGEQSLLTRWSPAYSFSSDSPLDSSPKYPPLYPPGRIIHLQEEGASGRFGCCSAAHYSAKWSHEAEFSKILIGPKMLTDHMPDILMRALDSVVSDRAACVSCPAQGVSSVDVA
MT1-MMP act inh – blockers of MT1-MMP proenzyme processing, primary screen, HT1080 RFP-PRO-GFP cells, GFP/RFP fluorescence | GFP/RFP ratio change, % at 20 µM | Matrix metalloproteinase-14 (Homo sapiens), P50281 | 360,000 compounds, 0.061% hits | GFP/RFP ratio fluorescence, overnight; percent of plate control window, DMSO zero | AID 651647, 2012;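 active = GFP/RFP ratio change of at least 30% with cell ATP level not reduced by more than half and red fluorescence within 50% of control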
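Assay system: HT1080 RFP-PRO-GFP cells. Benchmarks: DMSO vehicle wells and RFP-L50D-GFP reporter cell wells. Times: overnight cell settling, then overnight compound exposure, 37 °C, 5% CO2. Compound: 20 µM single dose, 1% DMSO. Read-out basis: GFP/RFP fluorescence ratio.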
hiPSC survival – enhancers of single-cell hiPSC survival, primary screen, ATPlite luminescence. 100% = ROCK inhibitor wells, 0% = DMSO. survival enhancement, % at 20 µM. 360,000 compounds, 0.044% hits. AID 602274, 2012; in the data active = survival enhancement above about 18%;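 note: cells exposed to compounds for 16 hours before the ATP read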
SKN-1 block – suppressors of acrylamide-induced Pgst-4::GFP reporter in worms, primary screen, SKN-1 inhibitor project, whole organism, uHTS, GFP/RFP fluorescence ratio, strain VP596; C. elegans VP596 Pgst-4::GFP/RFP ratio, 24 h; inhibition, % at 21.8 µM; 360,000 compounds, 0.49% hits;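 active = interference check ratio from 0.5 to 1.5 plus GFP to RFP signal ratio inhibition reaching or exceeding a fixed threshold, cut at about 30% in these data, passing the limit was not always enough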
FAS TE block – FAS thioesterase domain inhibitors, primary screen, biochemical, fluorescence intensity, uHTS; inhibition, % at 15 µM; Fatty acid synthase (Homo sapiens), P49327; 360,000 compounds, 0.67% hits; recombinant FAS-TE, OMFH fluorogenic substrate, fluorescence endpoint; AID 602261, 2012;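 active = compounds whose normalised, plate-corrected inhibition of enzyme fluorescence in the single-dose primary screen is 50% or more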;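 note: 0% = DMSO with enzyme and 100% = substrate without enzyme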
FAS-TE inh conf – FAS thioesterase domain inhibitors, confirmation, biochemical, fluorescence intensity, single concentration | shares compounds with FAS TE block | recombinant FAS-TE, OMFH fluorogenic substrate | inhibition, % at 15 µM | 2,300 compounds, 45% hits | AID 624325, 2012;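 active = compounds inhibiting the enzyme by at least 50% at 15 µM in any one of the replicates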;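 note: 0% = enzyme with DMSO only and 100% = wells lacking enzyme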
Starred values were filed as active, the others as inactive; x = no result given.

SMILES	DAGLB inh	MT1-MMP act inh	hiPSC survival	SKN-1 block	FAS TE block	FAS-TE inh conf
CCc1nc2c(OCc3cc(Cl)cc(Cl)c3)cccn2c1N(C)C(=O)c1ccc(OC)cc1	x	-5	5	15	26	x
COc1ccc2c(c1)[C@H]1[C@H](CO2)[C@H](c2ccccc2)[C@]2(C)C(=O)Nc3ccc(C)cc3C(=O)N12	1	-15	2	1	44	x
COC1OC2COC(c3ccccc3)OC2C2OC(c3ccccc3)OC12 (centres undefined)	-3	1	-2	13	-1	x
C[C@]12C(=O)N(c3ccc(Br)cc3)C(=O)N1[C@H]1c3ccccc3OC[C@@H]1[C@H]2c1ccccc1	-21	6	-1	13	85*	-7
O=C(COc1cccc(Cl)c1)Nc1nc(-c2ccc(S(=O)(=O)N3CCOCC3)cc2)cs1	-2	-4	-2	7	66*	23*
COc1cc(OC)cc(C(=O)NCc2ccc3c(c2)cc(C)n3C)c1	0	26	1	55	-4	x
CC(C)CC1NC(=O)c2cc3ccccc3cc2-n2c1nc1ccc(Cl)cc1c2=O (centres undefined)	1	-6	-2	11	74*	30
CC(C)CC(N)c1csc(Nc2cnccn2)n1 (centres undefined)	x	-7	6	20	-5	x
Cc1ccc(C)c(NC(=O)CSc2nnc(C3CCCCC3)o2)c1	0	2	0	4	-2	x
CCN1C(=O)[C@H]2[C@@H](c3ccc(-c4cccc(Cl)c4)cc3)N[C@@](CC(C)C)(C(=O)OC)[C@H]2C1=O	-5	-4	1	-6	52*	16
CN1CCN(c2ccc(Cl)cc2NC(=O)c2ccc(S(=O)(=O)N(C)C)cc2)CC1	2	-7	-5	9	-5	x
CC(=O)O[C@@H]1C[C@H]2C(C)(C)C(=O)C=C[C@]2(C)[C@H]2CC[C@@]3(C)[C@H](c4ccoc4)OC(=O)[C@H]4O[C@]43[C@@]21C	-2	7	2	-16	51*	29
Cc1ccc2occ(/C=N/NC(=O)c3ccc(Cl)cc3)c(=O)c2c1	1	-7	0	9	4	x
O=C1c2ccc(Cl)cc2S(=O)(=O)c2cccc(C(=O)N3CCC(Cc4ccccc4)CC3)c21	-4	-1	-4	-6	84*	27
Cc1nc(/N=C(\N)NC(=O)N2c3ccccc3Sc3ccccc32)nc2ccccc12	-2	-4	4	5	68*	16
CC(C)CSc1ncc(-c2cccc(C(F)(F)F)c2)cn1	-10	-4	1	20	51*	49*
COc1ccc(NS(=O)(=O)c2cc(NC(=O)COc3ccc(OC)cc3)ccc2N2CCOCC2)cc1	0	0	0	-11	53*	24
O=C(COC(=O)c1ccccc1SCC(=O)NC1CCS(=O)(=O)C1)NC1CCS(=O)(=O)C1 (centres undefined)	1	0	2	4	-6	x
COc1cccc(CN2CC(C(=O)NCCc3cn4cccnc4n3)CCC2=O)c1 (centres undefined)	-1	3	1	-16	-7	x
O=C(CSc1nnc(C2CC2)n1Cc1ccccc1)N1CCNC1=O	3	-1	0	21	-4	x
COc1ccc(/C=C(\NC(=O)c2ccc([N+](=O)[O-])cc2)C(=O)NCCCN2CCOCC2)cc1	0	-1	0	9	76*	79*
CN(CC(=O)Nc1ccc(Cl)c(Cl)c1)C1CCCCC1	-8	2	0	1	31	x
CN(C)CCCNC(=O)/C(=C\C=C\c1ccccc1)NC(=O)c1ccc([N+](=O)[O-])cc1	4	4	-1	-4	86*	89*
O=C(OCc1cn([C@@H]2CN(Cc3cccs3)[C@@H](c3ccccc3)C[C@H]2O)nn1)c1ccccc1	-1	-1	3	-14	5	x
COc1ccc(NC(=S)NNC(=O)C2CC2c2ccc(C)cc2)cc1 (centres undefined)	-1	0	-1	3	2	x
SMILES	DAGLB inh	MT1-MMP act inh	hiPSC survival	SKN-1 block	FAS TE block	FAS-TE inh conf
Clc1nssc1=Nc1ccccc1	-1	1	-1	-7	-5	x
COc1ccc(N2Cc3cccc(C(=O)NC(C)CCc4ccco4)c3C2=O)cc1 (centres undefined)	-8	-4	0	8	17	x
COc1cccc2cc(C(=O)NCCC3=CCCCC3)c(=O)oc12	-6	5	-1	6	59*	27
O=C(/C=C/c1cccc(Br)c1)NCc1ccncc1	-1	2	0	-27	2	x
COc1cc(NC(=O)C2(C)CCCN(C(C)C)C2)cc(OC)c1OC (centres undefined)	x	-1	5	3	-8	x
Cc1nnc(Sc2cc(NCCCO)c([N+](=O)[O-])c3nonc23)s1	2	3	1	8	63*	69*
CC(C)CC(N)c1csc(Nc2ccc(C(=O)NCCO)cc2)n1 (centres undefined)	x	1	5	14	-3	x
CCn1c(O)c(C=NC2CCCC2)sc1=S	1	10	1	-2	3	x
Cc1cc(-c2ccccc2)nc(N/N=C/c2ccc([N+](=O)[O-])cc2)n1	-1	4	-1	9	67*	46*
Cc1ccc(-n2c(SCC(=O)c3c(N)n(C)c(=O)n(C)c3=O)nc3sc4c(c3c2=O)CCCC4)c(C)c1	-2	-9	-3	6	52*	3
O=C(NCc1cccnc1)c1cc(C2CCCCN2C(=O)c2ccc(Cl)cc2)on1 (centres undefined)	x	2	-3	-9	-7	x
Clc1nc2ccccc2cc1-c1nnn(-c2ccccc2Br)n1	-2	2	2	26	6	x
O=C1NC[C@H](CCCCN2C[C@H](Cc3ccc(O)cc3)N(CC3CCCCC3)C(=O)C2=O)N(CCc2ccc(O)cc2)C1=O	x	2	1	2	-3	x
